Assay outcomes (PubChem)
Sampled rows, rich in hits. Any-hit rate of the full collection: about 1.7%.
PABP1 MLLE inh = inhibitors of microRNA-mediated deadenylation, human PABP1 MLLE binding; AID 588489; actives 0.36% (n = 360,000); inhibition, % at 20 µM; GST-MLLE / FITC-PAM2 fluorescence polarization; P11940; in the data active = inhibition above about 35%, passing the limit was not always enough
Target sequence (P11940 whole entry, looked up): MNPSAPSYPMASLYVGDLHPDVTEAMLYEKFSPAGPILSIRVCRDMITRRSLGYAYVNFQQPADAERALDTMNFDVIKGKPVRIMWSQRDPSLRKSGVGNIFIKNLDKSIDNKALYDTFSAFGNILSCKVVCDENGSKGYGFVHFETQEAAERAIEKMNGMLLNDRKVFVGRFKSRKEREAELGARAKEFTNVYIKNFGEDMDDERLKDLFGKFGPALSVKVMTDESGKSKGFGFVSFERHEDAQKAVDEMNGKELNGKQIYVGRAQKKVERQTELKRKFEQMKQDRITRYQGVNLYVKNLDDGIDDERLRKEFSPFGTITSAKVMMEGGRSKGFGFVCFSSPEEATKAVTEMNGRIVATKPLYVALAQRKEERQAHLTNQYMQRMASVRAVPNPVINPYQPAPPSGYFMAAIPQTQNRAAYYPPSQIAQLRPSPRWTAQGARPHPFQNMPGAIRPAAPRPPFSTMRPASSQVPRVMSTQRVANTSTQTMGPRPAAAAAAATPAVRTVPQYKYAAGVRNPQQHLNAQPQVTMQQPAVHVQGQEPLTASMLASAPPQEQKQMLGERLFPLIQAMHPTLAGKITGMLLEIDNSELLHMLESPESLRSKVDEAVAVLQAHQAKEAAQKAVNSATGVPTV
eIF4H FP inh = inhibitors of RNA binding by human eIF4H; Q15056; actives 0.94% (n = 290,000); eIF4H fluorescence polarization binding assay; inhibition, % at 35 µM;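 also: calls also rest on retests at 20 µM and on dose response follow-up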
MT1-MMP act inh = inhibitors of human MT1-MMP activation; P50281; HT1080 RFP-PRO-GFP cells, GFP/RFP ratio fluorescence, overnight; percent of plate control window, DMSO zero; GFP/RFP ratio change, % at 20 µM; actives 0.061% (n = 360,000); AID 651647;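 active = GFP/RFP ratio change of at least 30% with cell ATP level not reduced by more than half and red fluorescence within 50% of control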
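system = RFP-PRO-GFP reporter HT1080 cells | dosing = 20 µM single dose, 1% DMSO | timing = overnight cell settling, then overnight compound exposure, 37 °C, 5% CO2 | read-out basis = GFP/RFP fluorescence ratio | controls = DMSO and RFP-L50D-GFP cell wells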
SKN-1 inh = inhibitors of C. elegans SKN-1. inhibition, % at 21.8 µM. actives 0.49% (n = 360,000). C. elegans VP596 Pgst-4::GFP/RFP ratio, acrylamide-induced, 24 h;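 active = interference check ratio from 0.5 to 1.5 plus GFP to RFP signal ratio inhibition reaching or exceeding a fixed threshold, cut at about 30% in these data, passing the limit was not always enough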
PABP polyA inh = blocks human PABP binding to poly(A) RNA; fluorescence polarization; inhibition, % at 35 µM; actives 1% (n = 290,000); AID 2014;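 also: calls also rest on retests at 20 µM and on dose response follow-up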
A number is an active result; – = inactive; ? = inconclusive; · = no result given; + = active, no number. Unless noted, no rule for the calls is given here.

SMILES	PABP1 MLLE inh	eIF4H FP inh	MT1-MMP act inh	SKN-1 inh	PABP polyA inh
O=C(COc1ccccc1Cl)NCCNC(=O)c1cccnc1	–	–	–	–	–
Cc1cc(C)nc(N/N=C/c2ccccc2OCc2ccccc2)n1	–	–	–	–	+
Cc1ccccc1-n1ncc2c1CC(C)(C)CC2NC(=O)c1snnc1C (stereo not given)	–	–	–	–	–
Fc1ccc(CSc2nnc(-c3ccco3)o2)cc1	–	–	–	71	–
CCc1ccccc1NC(=O)C1CCN(c2cnccn2)CC1	–	–	–	–	–
COc1ccc(/C=C/C(=O)NC(=S)NNC(=O)c2cccs2)cc1	–	5.9	–	–	–
O=C1OC(c2cccs2)=N/C1=C/c1ccc(-c2cccc(C(=O)O)c2)o1	–	–	–	–	+
N#Cc1cncc(C#Cc2ccccc2)c1	–	–	–	60.6	–
COc1ccccc1NS(=O)(=O)c1ccc2oc(N)nc2c1	–	–	–	–	–
COCCN(C(=O)/C=C/c1ccccc1)c1c(N)n(Cc2ccccc2)c(=O)[nH]c1=O	–	–	–	52	–
Cc1[nH]c(C)c(S(=O)(=O)NCc2ccc(OC(C)C)cc2)c1C(=O)N1CCCC1	–	–	–	–	–
CC(=O)NCCOc1cccc2cccnc12	–	–	–	–	–
O=[N+]([O-])c1cc(S(=O)(=O)N2CCCC2)ccc1N/N=C/c1cccs1	–	–	–	36	–
Cc1cccc2c(N=Nc3ccccc3)c(O)[nH]c12	–	95	–	–	57
O=C(c1ccc(Cl)c(Cl)c1)N1CCOCC1	–	–	–	–	–
COc1ccc(CCN2C(=O)/C(=C\c3ccco3)SC2=S)cc1OC	–	63.3	–	–	+
O=C(c1ccc(F)cc1F)N1CCCc2ccccc21	–	–	·	–	–
CC1CCCN(C(=O)CN2CCC(c3nc4ccc(Cl)cc4[nH]3)CC2)C1 (stereo not given)	–	91.0	–	–	67.7
O=C(C1CCCC1)N1CCC(CC2CC(c3cccc(Br)c3)=NO2)(C(=O)NCC2CCCCC2)CC1 (stereo not given)	–	–	–	–	–
CCCCN1C(=O)C(CC(=O)NCc2ccco2)CC(C(=O)N2CCCCCC2)=C1C (stereo not given)	·	·	–	–	·
O=C(O)C1Nc2c(C(=O)N3CCOCC3)cccc2C2C=CCC12 (stereo not given)	–	98.6	–	–	49.6
Cc1ccc(S(=O)(=O)c2cc3c(=O)n4ccccc4nc3n(CC3CCCO3)c2=N)cc1C (stereo not given)	–	?	·	–	–
CCC(=O)N1c2ccc(S(=O)(=O)CCC(=O)NCc3cccs3)cc2CC1C (stereo not given)	–	–	–	43	–
CC(=O)c1ccccc1NC(=O)CN1C(=O)NC2(CCCCCCC2)C1=O	–	·	–	–	·
Cc1ccc2nc3c(cc(S(=O)(=O)c4ccccc4)c(=N)n3Cc3ccco3)c(=O)n2c1	–	–	–	–	–
SMILES	PABP1 MLLE inh	eIF4H FP inh	MT1-MMP act inh	SKN-1 inh	PABP polyA inh
COc1cccc(CN2C(=O)c3ccccc3S2(=O)=O)c1	–	–	–	–	–
CCN(CC)CCOC(=O)c1ccc(NC(=O)CCCN2C(=O)/C(=C\c3cccs3)SC2=S)cc1	–	–	–	39	–
O=C(CSc1ccsc1[N+](=O)[O-])N1CCN(c2ccc(Cl)cc2)CC1	–	77	–	–	+
CC1(c2ccc3noc(-c4ccc(F)cc4)c3c2)OCCO1	67.7	–	–	–	–
CCc1nnc(NS(=O)(=O)c2ccc(NC(=S)NC(=O)c3ccc(F)cc3)cc2)s1	–	0.6	–	–	–
CC(C)N1CCC(=NNC(=O)c2cccs2)CC1	–	–	–	–	–
C=CCn1c(SCC(=O)c2cc(C)n(C)c2C)nnc1-c1ccncc1	–	83	–	–	–
C/C(=N\OCC(=O)OCC(=O)NC(=O)c1ccc(OC(F)F)cc1)c1ccc2c(c1)OCO2	–	·	–	–	·
NS(=O)(=O)c1ccc(NC(=O)COC(=O)c2ccc3c(c2)OCCO3)cc1	–	+	–	–	61
O=C(CN1C(=O)/C(=C\c2ccco2)SC1=S)Nc1ccc(O)cc1C(=O)O	–	79.2	–	–	117.2
CC(C)CNC(=O)C(=O)NCC1OCCCN1S(=O)(=O)c1cccs1 (stereo not given)	–	–	–	–	–
